Source: paper PMC7394305 (Journal for Immunotherapy of Cancer, 2020)
Where two headings read alike, the source gives them in different places.

Experiments:
MCA205 tumors = MCA205 tumors in immunodeficient NSG mice; assay type: in vivo, mouse; conditions: AZD4635 and anti-PD-L1 (D265A)
In short: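 NSG mice got MCA205 cells sc (1×10^6 in PBS, right flank), with randomisation at 50–90 mm3. Treatment was oral test compound nanosuspension plus anti-PD-L1 (mIgG1 D265A, ip 10 mg/kg twice weekly). Tumor volume was measured twice weekly.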

OT-1 CD8+ T cells [1] = test: Ex vivo CD103+ DC isolation and OT-I T cell co-culture; assay type: in vivo, mouse; conditions: CD103+ DC from TdLN of MC38-OVA mice
OT-1 CD8+ T cells [2] = test: CD103+ DC co-culture with OT-1 CD8+ T cells; assay type: cell-based, mouse
CD8+ T cells = test: T cell IFNγ secretion assay; assay type: cell-based, mouse; conditions: for EC50: Mus musculus, T-cell
MC38-OVA tumors [3] = test: Ex vivo stimulation cytokine flow cytometry of MC38-OVA tumors; assay type: in vivo, mouse; conditions: for IFN-γ, TNF-α, IL-2, granzyme B and CD107a on CD8+ T cells: PMA/ionomycin ex vivo stimulation
In short: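 Dissociated MC38-OVA tumor cells were plated at 2–4e5 live cells/well in complete T cell medium. […] CD8+ T and NK cell cytokines and CD107a were then read by flow cytometry.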

tumor draining LN cells = test: ELISpot assay of tumor draining lymph node cells; assay type: in vivo, mouse; conditions: combination with anti-PD-L1; MC38-OVA tumor-bearing mice
CD103+ DC [4] = test: Analysis of antigen presentation; assay type: cell-based, mouse
MC38 tumors [5] = test: Tumor immunophenotyping flow cytometry of MC38 tumors; assay type: in vivo, mouse
MC38 tumors [6] = test: Gene expression analysis of MC38 tumors; assay type: in vivo, mouse; conditions: 14 days treatment
In short: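 Mice bearing sc MC38 tumors were treated with test compound for 14 days. Tumor gene expression was profiled with the NanoString Mouse PanCancer Immune Profiling Panel.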

CD103+ DC [7] = test: CD103+ DC mouse bone marrow differentiation cultures; assay type: cell-based
monocyte-derived DCs = test: Antigen-specific priming of HLA-A*0201 Melan-A CD8+ T cells; assay type: cell-based, human
MC38-OVA tumors [8] = test: MC38-OVA syngeneic tumor model; assay type: in vivo, mouse
In short: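 C57BL/6 mice bore sc MC38-OVA (5×10^5 cells in PBS) and were randomised at 80–100 mm3. Anti-CD8 or rat IgG2b isotype was injected every 3 days. Mice also got oral test compound 50 mg/kg twice daily plus anti-PD-L1 10 mg/kg ip twice weekly. Tumor volume was tracked twice weekly.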

CD103+ DC [9] = test: Pinocytosis assay; assay type: cell-based, mouse
In short: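 1e6 iDCs were incubated with Alexa 488–ovalbumin (50 µg/mL final) in complete T cell medium for 30 min at 37°C, with 4°C as negative control. Cells were washed twice in ice-cold DPBS, kept chilled and analysed by flow cytometry.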

F4/80+ macrophages = test: Mouse macrophage assay; assay type: cell-based; conditions: 10 µM NECA
[10] = AZD4635 + NECA, dead MC38-OVA tumor cells
[11] = whole ovalbumin protein, AZD4635+NECA
[12] = 5 μM NECA, dead MC38-OVA tumor cells
[13] = DC differentiated with 5 µM NECA, loaded with SIINFEKL peptide

Cc1cc(-c2nnc(N)nc2-c2ccc(F)cc2)cc(Cl)n1 [AZD4635]
antitumor activity in immunodeficient mice (MCA205 tumors): completely abrogated
proliferation of OT-1 CD8+ T cells (OT-1 CD8+ T cells [1]; anti-PD-L1+AZD4635 combination): 53%
proliferation of OT-1 CD8+ T cells (OT-1 CD8+ T cells [1]; single agent, vehicle 5.8%): 28%
restoration of CD107a and IFN-γ (OT-1 CD8+ T cells [2]; AZD4635 + NECA, SIINFEKL peptide): comparable to untreated cells
CD107a response relative to responses elicited by untreated cells (OT-1 CD8+ T cells [2]; [10]): 87%
IFN-γ response compared with untreated cells (OT-1 CD8+ T cells [2]; [10]): not statistically different
EC50 (CD8+ T cells; read-out: EC50 restoration of IFN-γ secretion, 0.1 µM NECA): 53 nM
EC50 (CD8+ T cells; read-out: EC50 restoration of IFN-γ secretion, 1 µM NECA): 598 nM
restoration of IFN-γ secretion (CD8+ T cells; in presence of NECA): back to baseline levels
NK cell IFN-γ production (MC38-OVA tumors [3]; combination with anti-PD-L1): minimal increase
NK cell TNF-α production and CD107a expression (MC38-OVA tumors [3]; combination with anti-PD-L1): strong increase
IFN-γ, TNF-α, IL-2, granzyme B and CD107a on CD8+ T cells (MC38-OVA tumors [3]; combination with anti-PD-L1): most significantly increased
IFN-γ, TNF-α, IL-2, granzyme B and CD107a on CD8+ T cells (MC38-OVA tumors [3]; single agent): all enhanced
IFN-γ response to OVA and p15E peptides (tumor draining LN cells): Strong activation of IFN-γ
rescue of antigen presentation compared with NECA treatment (CD103+ DC [4]; SIINFEKL pulsed cultures, AZD4635 3 µM + NECA): twofold
antigen presentation level versus untreated CD103+ DCs (CD103+ DC [4]; [11]): restored to a level comparable to untreated
increase of antigen presentation compared with NECA (CD103+ DC [4]; [11]): nearly fivefold
MHCII and CD86 expression on CD11c+ DCs and F4/80+ macrophages (MC38 tumors [5]; 14 days, single agent): increased expression
intratumoral frequencies of DCs and macrophages (MC38 tumors [5]; 14 days, single agent): did not increase
frequency of infiltrating CD8+ cytotoxic lymphocytes compared with vehicle (MC38 tumors [5]; in combination with anti-PD-L1): significantly increased
expression of genes associated with immune activation relative to vehicle (MC38 tumors [6]): upregulated expression
differentiation into CD103+ DC (CD103+ DC [7]; 3 µM AZD4635 then NECA): able to differentiate into CD103^+ DC efficiently
Melan-A26-35 tetramer positive CD8+ T cells (monocyte-derived DCs; 5 µM NECA, AZD4635 3 µM where given, tabulated, 4 donors, no NECA 32%): 16%
tumor efficacy of combination (MC38-OVA tumors [8]; AZD4635 50 mg/kg twice daily with αPD-L1 10 mg/kg): appreciable beneficial combination effect
antitumor activity after depletion of CD8 T cells (MC38-OVA tumors [8]; AZD4635+PD-L1 treatments, antimouse CD8 antibody): completely abrogated
rescue of fluorescent OVA uptake (CD103+ DC [9]; AZD4635 3 µM with NECA): almost to levels in untreated control

CCNC(=O)[C@H]1O[C@@H](n2cnc3c(N)ncnc32)[C@H](O)[C@@H]1O [NECA, 5′-(N-ethylcarboxamido) adenosine]
reduction of CD107a response (OT-1 CD8+ T cells [2]; [12]): 75%
reduction of IFN-γ response (OT-1 CD8+ T cells [2]; [12]): 75%
reduction of CD107a expression by OT-1 CD8+ T cells (OT-1 CD8+ T cells [2]; [13]): 72%
reduction of IFN-γ secretion by OT-1 CD8+ T cells (OT-1 CD8+ T cells [2]; [13]): 60%
suppression of IFN-γ secretion (CD8+ T cells; 1 µM NECA, CD3/CD28 beads): 80%
antigen presentation compared with untreated CD103+ DC (CD103+ DC [4]; SIINFEKL pulsed cultures, NECA 5 µM): less than a third
antigen presentation compared with untreated cells (CD103+ DC [4]; whole ovalbumin protein, NECA 5 µM): a log-fold reduced
CD103+ cells (CD103+ DC [7]; 5 µM NECA, untreated 80%): 57%
Melan-A26-35 tetramer positive CD8+ T cells (monocyte-derived DCs): 2.5%
reduction of cross-priming function of DCs (monocyte-derived DCs; 5 µM NECA): greater than 90%
suppression of MHCII expression relative to DMSO-treated controls (F4/80+ macrophages): > 90%
reduction of fluorescent OVA uptake (CD103+ DC [9]; NECA 5 µM): ~50%
